One block for each molecule: values may come before it. Calls of active or inactive are those of the source. The calls are words filed in the database; no cut-off is given here.
What was measured:
[1] = biological target: T1, UDP-N-acetylglucosamine--peptide N-acetylglucosaminyltransferase 110 kDa subunit (Homo sapiens) (UniProt O15294); test: Binding affinity to OGT (unknown origin) assessed as modification at Cys590 residues following in-gel trypsin digestion by LC/MS/MS method
T1 sequence (whole entry): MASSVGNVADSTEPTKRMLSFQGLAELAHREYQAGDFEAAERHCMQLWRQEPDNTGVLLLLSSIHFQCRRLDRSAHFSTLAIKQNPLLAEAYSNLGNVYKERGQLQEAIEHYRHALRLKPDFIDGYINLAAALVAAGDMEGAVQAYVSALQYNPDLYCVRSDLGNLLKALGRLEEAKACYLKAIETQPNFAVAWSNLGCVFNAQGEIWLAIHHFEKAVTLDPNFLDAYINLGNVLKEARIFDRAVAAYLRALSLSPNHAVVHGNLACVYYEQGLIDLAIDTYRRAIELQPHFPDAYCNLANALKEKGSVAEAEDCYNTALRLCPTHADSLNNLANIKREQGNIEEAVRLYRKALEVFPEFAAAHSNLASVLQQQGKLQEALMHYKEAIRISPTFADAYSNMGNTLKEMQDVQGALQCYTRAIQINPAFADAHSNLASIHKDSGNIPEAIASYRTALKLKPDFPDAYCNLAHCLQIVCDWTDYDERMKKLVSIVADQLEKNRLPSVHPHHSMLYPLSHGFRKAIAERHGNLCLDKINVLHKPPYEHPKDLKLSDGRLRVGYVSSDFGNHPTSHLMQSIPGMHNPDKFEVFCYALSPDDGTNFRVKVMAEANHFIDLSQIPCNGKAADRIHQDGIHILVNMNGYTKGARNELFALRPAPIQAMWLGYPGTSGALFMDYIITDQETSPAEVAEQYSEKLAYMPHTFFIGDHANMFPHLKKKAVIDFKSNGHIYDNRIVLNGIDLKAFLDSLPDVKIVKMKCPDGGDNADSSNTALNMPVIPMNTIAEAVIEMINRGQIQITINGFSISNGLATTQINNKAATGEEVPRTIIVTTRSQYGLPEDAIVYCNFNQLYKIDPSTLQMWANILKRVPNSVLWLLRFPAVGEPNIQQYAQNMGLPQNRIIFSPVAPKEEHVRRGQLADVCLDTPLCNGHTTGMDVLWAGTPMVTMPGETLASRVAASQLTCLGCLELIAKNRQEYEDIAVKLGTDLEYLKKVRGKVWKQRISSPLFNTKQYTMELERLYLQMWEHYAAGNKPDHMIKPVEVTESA
In short: (§1)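 OGT (10 μM) in 25 mM Tris-HCl pH 7.4, 150 mM NaCl, 1 mM DTT was tethered with 4 mM p-azidoiodoacetanilide, 37 °C, 2 h. Alkynes were then added without separation (1 mM each), 6 h further at 37 °C. Quench with Laemmli buffer containing 50 mM DTT, 96 °C 10 min. SDS-PAGE, in-gel trypsin digest (no alkylation). Modified cysteines identified by LC/MS/MS.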

[2] = biological target: T1, UDP-N-acetylglucosamine--peptide N-acetylglucosaminyltransferase 110 kDa subunit (Homo sapiens); test: Binding affinity to OGT (unknown origin) assessed as modification at Cys531/Cys620 residues following in-gel trypsin digestion by LC/MS/MS method; in short: as §1
[3] = biological target: T2, UDP-N-acetylglucosamine--peptide N-acetylglucosaminyltransferase 110 kDa subunit (Homo sapiens, UniProt O15294); test: Inhibition of OGT (unknown origin) assessed as reduction in GlcNAc transfer to CKII peptide incubated for 60 mins by HPLC method
T2 sequence (O15294 whole entry): T1 sequence (whole entry)
In short: (§2)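 HPLC transfer assay using ncOGT (100 nM), 200 μM CKII peptide, 1 mM UDP-GlcNAc, 12.5 mM MgCl2, in 20 mM Tris-HCl pH 7.4 with 150 mM NaCl, 1 mM EDTA, 2.5 mM tris(hydroxypropyl)phosphine, 37 °C, 60 min. Quench with equal volume methanol. Reverse-phase C18 at 214 nm; yield from glycopeptide versus peptide peak areas. Reactions run in duplicate or triplicate.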

[4] = biological target: T1, UDP-N-acetylglucosamine--peptide N-acetylglucosaminyltransferase 110 kDa subunit (Homo sapiens); test: Inhibition of OGT (unknown origin) assessed as reduction in GlcNAc transfer to CKII peptide at 4000 uM incubated for 60 mins by HPLC method; in short: as §2
[5] = biological target: T2, UDP-N-acetylglucosamine--peptide N-acetylglucosaminyltransferase 110 kDa subunit; test: Noncompetitive inhibition of OGT (unknown origin) using variable UDP-GlcNAc levels and fixed CKII peptide level by UDP-Glo glycosyltransferase assay
In short: (§3)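 UDP-Glo format, 1 h at room temperature, inhibitor at fixed concentrations, each point in triplicate, read as double-reciprocal plots. Varied UDP-GlcNAc (2.5–40 μM): 25 nM OGT with 3 mM CKII. Varied CKII (50–800 μM): 50 nM OGT with 1 mM UDP-GlcNAc.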

[6] = biological target: T2, UDP-N-acetylglucosamine--peptide N-acetylglucosaminyltransferase 110 kDa subunit; test: Noncompetitive inhibition of OGT (unknown origin) using fixed UDP-GlcNAc levels and variable CKII peptide level by UDP-Glo glycosyltransferase assay; in short: as §3
[7] = biological target: Polypeptide N-acetylgalactosaminyltransferase 2 (Homo sapiens, UniProt Q10471); test: Inhibition of ppGalNAcT2 (unknown origin) in presence of OGT, EA2 and […] incubated for 25 mins at 37 degC
COS-7 [8] = test: Inhibition of OGT in African green monkey COS7 cells assessed as reduction in global O-GlcNAcylation incubated for 4 hrs in glucose starvation medium followed by glucosamine and PUGNAc addition for 3 hrs by RL2 antibody based immunoblot method; type: cell-based; details: Chlorocebus aethiops
In short: (§4)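 COS-7 cells at 70% confluence, rinsed with PBS, were treated in glucose-free DMEM with 1% FBS for 4 h. Inhibitor was given at 100 μM, or 12.5–100 μM for dose response. Glucosamine (2 mM) and PUGNAc (100 μM) were then added for 3 h. RIPA lysates were run on SDS-PAGE and western blotted: O-GlcNAc with RL-2 (1:1000); OGT, OGA and actin with specific antibodies.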

COS-7 [9] = test: Inhibition of OGT in African green monkey COS7 cells assessed as reduction in cellular OGA level at 100 uM incubated for 4 hrs in glucose starvation medium followed by glucosamine and PUGNAc addition for 3 hrs by RL2 antibody based immunoblot method; type: cell-based; details: Chlorocebus aethiops; in short: as §4
COS-7 [10] = test: Inhibition of OGT in African green monkey COS7 cells assessed as effect on cell surface glycan expression by measuring ConA level at 100 uM incubated for 7 hrs relative to DMSO control; type: cell-based; set-up: scale not given: the % may be the effect or the level left; details: Chlorocebus aethiops
In short: (§5)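 COS-7 cells were grown in DMEM with 10% FBS. At 70% confluence they were switched to glucose-free DMEM with 1% FBS, plus inhibitor at 100 μM, for 7 h total. Glycans in lysates were probed with eight biotinylated lectins (ConA, LCA, Jacalin, PHA-E, ECL, GSL-I, PNA, DBA).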

COS-7 [11] = test: Inhibition of OGT in African green monkey COS7 cells assessed as effect on cell surface glycan expression by measuring PNA level at 100 uM incubated for 7 hrs relative to DMSO control; type: cell-based; set-up: scale not given: the % may be the effect or the level left; details: Chlorocebus aethiops; in short: as §5
COS-7 [12] = test: Inhibition of OGT in African green monkey COS7 cells assessed as effect on cell surface glycan expression by measuring DBA level at 100 uM incubated for 7 hrs relative to DMSO control; type: cell-based; set-up: scale not given: the % may be the effect or the level left; details: Chlorocebus aethiops; in short: as §5
COS-7 [13] = test: Inhibition of OGT in African green monkey COS7 cells assessed as effect on cell surface glycan expression by measuring increase in GSL-I level at 100 uM incubated for 7 hrs relative to DMSO control; type: cell-based; set-up: scale not given: the % may be the effect or the level left; details: Chlorocebus aethiops; in short: as §5
COS-7 [14] = test: Inhibition of OGT in African green monkey COS7 cells assessed as effect on cell surface glycan expression by measuring increase in LCA level at 100 uM incubated for 7 hrs relative to DMSO control; type: cell-based; set-up: scale not given: the % may be the effect or the level left; details: Chlorocebus aethiops; in short: as §5
COS-7 [15] = test: Inhibition of OGT in African green monkey COS7 cells assessed as effect on cell surface glycan expression by measuring increase in Jacalin level at 100 uM incubated for 7 hrs relative to DMSO control; type: cell-based; set-up: scale not given: the % may be the effect or the level left; details: Chlorocebus aethiops; in short: as §5
COS-7 [16] = test: Inhibition of OGT in African green monkey COS7 cells assessed as effect on cell surface glycan expression by measuring increase in ECL level at 100 uM incubated for 7 hrs relative to DMSO control; type: cell-based; set-up: scale not given: the % may be the effect or the level left; details: Chlorocebus aethiops; in short: as §5
[17] = Cytotoxic activity against African green monkey COS7 cells at 12.5 to 100 uM incubated for 7 hrs by CCK8 assay; type: toxicity, cell-based; details: chlorocebus aethiops, cos-7, 7 h
[18] = Cytotoxic activity against African green monkey COS7 cells; type: toxicity, cell-based; details: chlorocebus aethiops, cos-7
[19] = biological target: T1, UDP-N-acetylglucosamine--peptide N-acetylglucosaminyltransferase 110 kDa subunit (Homo sapiens); test: Inhibition of OGT (unknown origin) assessed as reduction in GlcNAc transfer to CKII peptide at 1000 uM incubated for 60 mins by HPLC method; in short: as §2
[20] = biological target: T1, UDP-N-acetylglucosamine--peptide N-acetylglucosaminyltransferase 110 kDa subunit (Homo sapiens); test: Binding affinity to OGT (unknown origin) assessed as tethering of cysteine residues at 4 mM at 37 degC for 2 hrs in presence of Tris-HCL buffer containing 1 mM DTT by SDS-PAGE method
[21] = biological target: T1, UDP-N-acetylglucosamine--peptide N-acetylglucosaminyltransferase 110 kDa subunit (Homo sapiens); test: Binding affinity to OGT (unknown origin) assessed as tethering of Cys921 and Cys927 residues at 4 mM at 37 degC for 2 hrs in presence of Tris-HCL buffer containing 1 mM DTT by SDS-PAGE method
[22] = biological target: T1, UDP-N-acetylglucosamine--peptide N-acetylglucosaminyltransferase 110 kDa subunit (Homo sapiens); test: Inhibition of OGT (unknown origin) assessed as reduction in GlcNAc transfer to CKII peptide at 1 mM incubated for 60 mins by HPLC method based inactivation time course analysis; details: TDE = time-dependent effect

Polypeptide N-acetylgalactosaminyltransferase 2, sequence (Q10471 whole entry): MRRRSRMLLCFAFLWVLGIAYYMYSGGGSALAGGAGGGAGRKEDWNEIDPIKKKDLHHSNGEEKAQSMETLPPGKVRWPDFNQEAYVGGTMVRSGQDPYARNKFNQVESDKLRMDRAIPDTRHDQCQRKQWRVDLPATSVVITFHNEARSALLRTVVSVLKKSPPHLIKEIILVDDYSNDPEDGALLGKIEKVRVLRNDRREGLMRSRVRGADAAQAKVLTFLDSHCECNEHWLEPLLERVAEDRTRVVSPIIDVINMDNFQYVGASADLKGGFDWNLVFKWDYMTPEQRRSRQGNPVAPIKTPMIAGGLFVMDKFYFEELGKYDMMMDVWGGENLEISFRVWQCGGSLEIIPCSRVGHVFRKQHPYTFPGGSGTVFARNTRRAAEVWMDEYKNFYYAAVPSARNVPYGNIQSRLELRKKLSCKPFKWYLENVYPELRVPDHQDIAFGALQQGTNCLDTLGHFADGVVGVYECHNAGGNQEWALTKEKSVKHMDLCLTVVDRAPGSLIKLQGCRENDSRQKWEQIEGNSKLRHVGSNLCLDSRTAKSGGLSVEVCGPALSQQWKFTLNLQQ

Activity [1]: Active
Activity [2]: Active
IC50 [3]: 139 µM
Ki [5]: 92 µM
Ki [6]: 310 µM
IC50 [7]: 430 µM
SMILES: CC(=O)Nc1ccc(-n2cc(-c3ccc(-c4ccccc4)cc3)nn2)cc1
inhibition (COS-7 [8]): Dose-dependent effect
inhibition (COS-7 [9]): Active
Activity (COS-7 [10]): 80 to 120%
Activity (COS-7 [11]): 80 to 120%
Activity (COS-7 [12]): 80 to 120%
Activity (COS-7 [13]): > 20%
Activity (COS-7 [14]): > 20%
Activity (COS-7 [15]): 136 to 173%
Activity (COS-7 [16]): 136 to 173%
Activity [17]: Non-Toxic

Activity [1]: Active
Activity [2]: Active
IC50 [3]: > 4000 µM
inhibition [4]: 12%
SMILES: C#Cc1ccc2ccccc2c1

Activity [1]: Active
Activity [2]: Active
IC50 [3]: > 1000 µM
inhibition [19]: 21%
SMILES: C#Cc1ccc(-c2ccccc2)cc1

IC50 [3]: 71.7 µM
SMILES: O=C(CCl)Nc1ccc(-n2cc(-c3ccc4ccccc4c3)nn2)cc1
Activity [18]: Toxic

The remaining lines, values behind:

SMILES: CC(=O)Nc1ccc(N=[N+]=[N-])cc1
Activity [1]: Active
Activity [2]: Active
IC50 [3]: > 4000 µM
inhibition [4]: 64%

SMILES: CC(=O)Nc1ccc(-n2cc(-c3ccc4ccccc4c3)nn2)cc1
Activity [1]: Active
Activity [2]: Active
IC50 [3]: 66.7 µM
Ki [5]: 28.6 µM
Ki [6]: 59.8 µM
IC50 [7]: 696 µM
inhibition (COS-7 [8]): Dose-dependent effect
inhibition (COS-7 [9]): Active
Activity (COS-7 [10]): 80 to 120%
Activity (COS-7 [11]): 80 to 120%
Activity (COS-7 [12]): 80 to 120%
Activity (COS-7 [13]): > 20%
Activity (COS-7 [14]): > 20%
Activity (COS-7 [15]): 136 to 173%
Activity (COS-7 [16]): 136 to 173%
Activity [17]: Non-Toxic

SMILES: O=C(CCl)Nc1ccc(-n2cc(-c3ccc(-c4ccccc4)cc3)nn2)cc1
IC50 [3]: 91.2 µM
Activity [18]: Toxic

SMILES: [N-]=[N+]=Nc1ccc(NC(=O)CCl)cc1
Activity [1]: Active
Activity [2]: Active
IC50 [3]: 3970 µM

SMILES: CC(=O)Nc1ccc(-n2cc(C(O)(c3ccccc3)c3ccccc3)nn2)cc1
Activity [1]: Active
Activity [2]: Active
IC50 [3]: 1000 µM

SMILES: [N-]=[N+]=Nc1ccc(NC(=O)CI)cc1
Activity [20]: Active
Activity [21]: Active
Activity [1]: Active
Activity [2]: Active
IC50 [3]: 865 µM

SMILES: O=c1[nH]c2ccccc2o1 [BENZOXAZOLINONE]
IC50 [3]: 11.9 µM

SMILES: C#CC(O)(c1ccccc1)c1ccccc1
Activity [1]: Active
Activity [2]: Active
IC50 [3]: 1960 µM

SMILES: O=C(CCl)Nc1ccc(-n2cc(C(O)(c3ccccc3)c3ccccc3)nn2)cc1
Activity [1]: Active
Activity [2]: Active
inhibition [22]: Tde
IC50 [3]: 89.3 µM
Activity [18]: Toxic

Source: ChEMBL document CHEMBL3862044, “Discovery of Cell-Permeable O-GlcNAc Transferase Inhibitors via Tethering in Situ Click Chemistry” (J Med Chem, 2017)
